Source: ChEMBL document CHEMBL1125261, “1-Naphthylpiperazine derivatives as potential atypical antipsychotic agents” (J Med Chem, 1991)
The source made the active and inactive calls. The rule behind the calls is not given here.

Experiments:
[1] = system: Rattus norvegicus; assay: Antipsychotic activity determined in vivo by inhibition of amphetamine induced locomotor behavior in rats by the sc administration.; type: functional
In short: (§1)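 Male Sprague-Dawley rats (275–325 g, eight per group) habituated overnight in automated activity boxes, then dosed with test compound suspended in 90% saline/5% ethanol/5% Emulphor. d-Amphetamine sulfate 1.36 mg/kg given 1 h later. Floor quadrant crossings counted over 3 h. ANOVA with Dunnett's test; ED50 and 95% confidence limits by probit analysis of means converted to percent inhibition.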

[2] = biological target: D(2) dopamine receptor (Rattus norvegicus, UniProt P61169); assay: Binding affinity to dopamine receptor D2 in the rat brain using [3H]NPA as radioligand; type: tissue-based
In short: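 Rat brain D2 binding with [3H]NPA as ligand. IC50 taken from dose-response curves over three log concentrations of test compound, each in triplicate.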

[3] = biological target: T1, 5-hydroxytryptamine receptor 1A (Rattus norvegicus, UniProt P19327); assay: Binding affinity to 5-hydroxytryptamine 1A receptor in the rat brain using [3H]8-hydroxy-2-(di-n-propylamine)tetralin as radioligand.; type: tissue-based
T1 sequence (P19327 whole entry): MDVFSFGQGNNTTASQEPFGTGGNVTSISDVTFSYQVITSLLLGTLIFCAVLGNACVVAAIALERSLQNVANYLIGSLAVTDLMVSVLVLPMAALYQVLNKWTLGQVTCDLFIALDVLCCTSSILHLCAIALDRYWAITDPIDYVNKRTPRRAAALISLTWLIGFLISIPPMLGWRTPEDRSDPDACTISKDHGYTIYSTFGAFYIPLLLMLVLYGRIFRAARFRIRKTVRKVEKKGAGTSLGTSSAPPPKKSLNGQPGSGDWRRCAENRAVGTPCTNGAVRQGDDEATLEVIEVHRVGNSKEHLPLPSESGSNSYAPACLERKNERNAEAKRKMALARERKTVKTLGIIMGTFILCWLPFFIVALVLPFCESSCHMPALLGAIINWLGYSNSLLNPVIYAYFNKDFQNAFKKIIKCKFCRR
In short: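 Rat forebrain P2 membranes: lysed in 5 mM Tris acetate pH 7.4, washed, preincubated 30 min at 30 °C. Incubated with [3H]-8-OH-DPAT and test drug, 30 °C, 20 min; filtered, scintillation counted.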

[4] = system: Rattus norvegicus; assay: Antipsychotic activity determined in vivo by inhibition of amphetamine induced locomotor behavior in rats by the po administration.; type: functional; in short: as §1
[5] = system: Rattus norvegicus; assay: Compound was evaluated for the inhibition of apomorphine induced stereotypy behavior in rats after sc administration.; type: functional; set-up: unit not given here
In short: (§2)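 Male Sprague-Dawley rats (250–300 g, five per group) given test drug (2 mL/kg) or saline. At 1, 3 and 5 h they received apomorphine 0.75 mg/kg sc in water with 0.1% ascorbic acid. Stereotypy was rated every 10 min up to 50 min. ANOVA then Dunnett's t test over half-log dose multiples; MED was the lowest significant dose.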

[6] = system: Rattus norvegicus; assay: Compound was evaluated for the inhibition of haloperidol induced catalepsy behavior in rats after sc administration.; type: functional; set-up: unit not given here
In short: (§3)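 Catalepsy was tested on a horizontal rod after 3 h. Test drug or vehicle was then given and catalepsy duration scored every 30 min for 2.5 h. One-way ANOVA with Dunnett's test over half-log dose multiples; MED was the lowest significant dose.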

[7] = biological target: Adrenergic receptor alpha; assay: In vitro binding activity against Alpha receptor in rat brain using [3H]prazosin; type: tissue-based
In short: (§4)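 Whole rat brain minus cerebellum homogenized and washed twice in 50 mM Tris-HCl pH 7.7, resuspended in Tris pH 8.0. Incubated in triplicate with 0.22 nM (final) [3H]prazosin and drug, 25 °C, 30 min. Blank was 50 μM norepinephrine. Filtered through glass fiber and scintillation counted. IC50 from three log concentrations in triplicate.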

[8] = biological target: T2, Serotonin 2 (5-HT2) receptor (Rattus norvegicus, UniProt P30994+P08909+P14842); assay: (§5) Compound was evaluated In vitro for its activity by binding to 5-hydroxytryptamine 2 receptor in the rat brain using [3H]ketanserin as radioligand.; type: tissue-based
In short: (§6)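 Frozen male Sprague-Dawley rat brain cut into 20-μm cryostat sections. Incubated in 50 mM Tris pH 7.5 with 1 nM [3H]ketanserin and test drug, room temperature, 30 min; nonspecific binding with 2 μM pipamperone. Washed in ice-cold buffer, exposed to tritium film 6 weeks, read by densitometry.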

[9] = system: Rattus norvegicus; assay: Compound was evaluated for the inhibition of haloperidol induced catalepsy behavior in rats after po administration.; type: functional; in short: as §3
[10] = biological target: T2, Serotonin 2 (5-HT2) receptor; assay: as §5; type: tissue-based; remark: listed apart in the source
[11] = biological target: T2, Serotonin 2 (5-HT2) receptor; assay: Compound was evaluated for its activity by binding to 5-hydroxytryptamine 2 receptor in the rat brain using [3H]ketanserin as radioligand.; type: tissue-based; in short: as §6
[12] = system: Rattus norvegicus; assay: Compound was evaluated for inhibition of apomorphine induced stereotypy behavior in rats after sc administration.; type: functional; in short: as §2
[13] = system: Rattus norvegicus; assay: Compound was evaluated for the inhibition of apomorphine induced stereotypy behavior in rats after po administration.; type: functional; in short: as §2
[14] = system: Rattus norvegicus; assay: Compound was evaluated for the inhibition of apomorphine induced stereotypy behavior in rats after ip administration.; type: functional; in short: as §2
[15] = system: Rattus norvegicus; assay: Compound was evaluated for the inhibition of haloperidol induced catalepsy behavior in rats after sc administration; Inactive; type: functional, organism-based
[16] = biological target: Adrenergic receptor alpha; assay: Compound was evaluated In vitro for its activity by binding to Alpha receptor in the rat brain using [3H]prazosin as radioligand.; type: tissue-based; in short: as §4
[17] = biological target: Adrenergic receptor alpha; assay: Compound was evaluated In vitro for its activity by binding to Alpha adrenergic receptor in the rat brain using [3H]prazosin as radioligand.; type: tissue-based

D(2) dopamine receptor, sequence (P61169 whole entry): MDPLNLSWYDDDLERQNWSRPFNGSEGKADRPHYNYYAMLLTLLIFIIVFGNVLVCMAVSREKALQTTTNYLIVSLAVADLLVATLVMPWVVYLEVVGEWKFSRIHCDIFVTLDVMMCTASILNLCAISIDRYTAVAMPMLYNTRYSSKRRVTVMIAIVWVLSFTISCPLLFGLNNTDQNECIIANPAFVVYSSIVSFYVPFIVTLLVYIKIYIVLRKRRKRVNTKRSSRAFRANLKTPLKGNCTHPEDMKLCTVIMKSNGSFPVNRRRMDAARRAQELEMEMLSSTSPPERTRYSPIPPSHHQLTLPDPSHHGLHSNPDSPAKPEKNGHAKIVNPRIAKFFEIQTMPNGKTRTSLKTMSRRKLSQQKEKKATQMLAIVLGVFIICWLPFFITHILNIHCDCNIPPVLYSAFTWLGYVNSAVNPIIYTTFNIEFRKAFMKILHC

| Structure (SMILES) | ED50 [1] | IC50 [2] | IC50 [3] | MED [5] | IC50 [7] | also measured |
| --- | --- | --- | --- | --- | --- | --- |
| Oc1nc2ccc(CCN3CCN(c4cccc5ccccc45)CC3)cc2o1 | 1.6 mg/kg | 44 nM | 6.2 nM | 10 | 45 nM | ED50 [4]: 40.5 mg/kg; MED [6]: >10; IC50 [8]: 10 nM |
| O=C1Cc2cc(CCN3CCN(c4cccc5ccccc45)CC3)ccc2N1 | 1.21 mg/kg | 38 nM | 4.87 nM |  | 24 nM | ED50 [4]: 13.3 mg/kg; MED [9]: 10; IC50 [10]: 20 nM; MED [6]: >10 |
| c1ccc2c(N3CCN(CCc4ccc(-c5csnn5)cc4)CC3)cccc2c1 |  | 83 nM |  | >10 | 105 nM | IC50 [11]: 237 nM |
| Cc1nc(-c2ccc(CCN3CCN(c4cccc5ccccc45)CC3)cc2)cs1 |  | 108 nM |  | >10 | 166 nM |  |
| CCN1C(=O)Cc2cc(CCN3CCN(c4cccc5ccccc45)CC3)ccc21 |  | 81.2 nM | 2.9 nM |  | 248 nM |  |
| Cc1sc(N)nc1-c1ccc(CCN2CCN(c3cccc4ccccc34)CC2)cc1 | > 10 mg/kg | 159 nM |  |  | 234 nM | MED [12]: >3.2; MED [6]: >3.2 |
| Nc1nc(-c2ccc(CCN3CCN(c4cccc5ccccc45)CC3)cc2)cs1 |  | 72 nM | 11 nM |  | 135 nM | ED50 [4]: 25.3 mg/kg; MED [9]: 3.2; MED [13]: 32; IC50 [10]: 385 nM; MED [14]: 10 |
| CN1CCN(C2=Nc3cc(Cl)ccc3Nc3ccccc32)CC1 [CLOZAPINE] | 6.9 mg/kg |  |  |  |  | MED [15]: inactive |
| c1ccc2c(N3CCNCC3)cccc2c1 |  |  |  |  |  | IC50 [11]: 62 nM |
| CC1(C)C(=O)Nc2ccc(CCN3CCN(c4cccc5ccccc45)CC3)cc21 |  | 86 nM | 6.9 nM |  | 40 nM | IC50 [8]: 11.8 nM |
| O=C(CCCN1CCC(O)(c2ccc(Cl)cc2)CC1)c1ccc(F)cc1 [HALOPERIDOL] |  |  |  | 0.032 |  | MED [15]: inactive |
| CNc1nc(-c2ccc(CCN3CCN(c4cccc5ccccc45)CC3)cc2)cs1 |  | 155 nM |  | >10 |  | IC50 [16]: 252 nM |
| Oc1nc2ccc(CCN3CCN(c4cccc5ccccc45)CC3)cc2s1 |  |  | 2.2 nM | >10 |  | IC50 [17]: 24 nM; IC50 [10]: 50 nM |
| Oc1nc(-c2ccc(CCN3CCN(c4cccc5ccccc45)CC3)cc2)cs1 | > 10 mg/kg | 80 nM |  | >17.8 | 65 nM | MED [6]: 10; IC50 [11]: 249 nM |
